The values that follow come from PubChem BioAssay.

Test [1] is described as follows: reducers of endogenous Her2 protein level, primary screen, SKBR3 breast tumor cells, AlphaScreen, ATP viability (AID 461;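 active = Her2 level under about 52% in both replicate screens, with viability over 70% of control, limit read from the data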;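 for Her2 level: lower value means less Her2 protein in the cells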;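 for viability: percent of carrier control wells set as 100% viability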). As to conditions: 18-24 h, measured here: SKBR3 viability, ATP luminescence, at 10 µM. A general note: Alpha assays give light when donor and acceptor beads are brought close together.
The target in test [2] is Receptor tyrosine-protein kinase erbB-2 (Homo sapiens) (UniProt P04626). Described as above. As to conditions: 18-24 h, at 10 µM, stronger effect = lower value.
Sequence of Receptor tyrosine-protein kinase erbB-2 (Homo sapiens) (P04626 whole entry, looked up): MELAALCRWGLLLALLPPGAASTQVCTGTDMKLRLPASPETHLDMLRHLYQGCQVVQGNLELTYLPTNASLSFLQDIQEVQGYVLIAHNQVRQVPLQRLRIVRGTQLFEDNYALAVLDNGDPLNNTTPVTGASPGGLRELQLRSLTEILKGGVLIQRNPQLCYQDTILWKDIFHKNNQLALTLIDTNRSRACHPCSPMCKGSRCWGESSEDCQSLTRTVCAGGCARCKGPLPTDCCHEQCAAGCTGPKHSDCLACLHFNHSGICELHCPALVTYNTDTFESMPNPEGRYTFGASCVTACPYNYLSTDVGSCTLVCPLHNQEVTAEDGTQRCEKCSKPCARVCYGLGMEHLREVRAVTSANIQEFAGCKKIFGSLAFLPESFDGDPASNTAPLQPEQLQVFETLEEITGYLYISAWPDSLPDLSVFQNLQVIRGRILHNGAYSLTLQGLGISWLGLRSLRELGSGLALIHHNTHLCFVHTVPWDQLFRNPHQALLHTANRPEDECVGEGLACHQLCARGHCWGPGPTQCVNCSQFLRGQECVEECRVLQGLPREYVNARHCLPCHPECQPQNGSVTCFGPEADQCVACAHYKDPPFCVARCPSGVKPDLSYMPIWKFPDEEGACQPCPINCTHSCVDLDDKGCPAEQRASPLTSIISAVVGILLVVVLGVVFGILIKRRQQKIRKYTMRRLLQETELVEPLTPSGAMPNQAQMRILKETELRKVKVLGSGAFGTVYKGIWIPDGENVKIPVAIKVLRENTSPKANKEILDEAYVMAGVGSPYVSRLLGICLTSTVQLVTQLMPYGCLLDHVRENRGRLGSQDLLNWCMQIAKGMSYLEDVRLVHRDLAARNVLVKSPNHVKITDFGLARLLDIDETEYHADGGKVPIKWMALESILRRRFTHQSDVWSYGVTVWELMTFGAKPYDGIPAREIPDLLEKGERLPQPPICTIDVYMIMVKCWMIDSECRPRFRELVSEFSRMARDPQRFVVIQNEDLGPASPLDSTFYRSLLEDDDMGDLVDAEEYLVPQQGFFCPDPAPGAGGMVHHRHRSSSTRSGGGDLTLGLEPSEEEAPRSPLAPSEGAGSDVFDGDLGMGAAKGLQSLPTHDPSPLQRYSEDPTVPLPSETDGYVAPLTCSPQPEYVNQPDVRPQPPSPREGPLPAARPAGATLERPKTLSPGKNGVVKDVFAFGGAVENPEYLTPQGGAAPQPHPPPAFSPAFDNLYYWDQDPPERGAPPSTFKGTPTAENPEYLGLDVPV
Test [3] can be described thus: SK-BR-3 cell growth inhibitors, pilot screen, 24 h, human (AID 572).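 Note: compound exposure lasted between 18 and 24 h rather than exactly 24 h; 100% = carrier-treated control wells.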 As to conditions: SK-BR-3 viability, CellTiter-Glo luminescence, at 10 µM, stronger effect = lower value. Background: In ATP-based viability assays light output follows the ATP content of the culture.
The nature of test [4]: HUVEC growth inhibition – cell-based, human, primary screen (AID 575;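 active = viability at or below 30% in both replicate assays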;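 note: 100% = median of untreated cell wells with 0.1% DMSO on each plate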). As to conditions: HUVEC proliferation, CellTiter-Glo luminescence, 72 h; at 10 µM; stronger effect = lower value. In short, it runs like this:
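System: primary human umbilical vein endothelial cells; Quantity: 1250 endothelial cells in each well; Buffer or medium: supplemented EBM, 2% fetal bovine serum; Doses: one dose, 10 µM final, 0.1% DMSO; Incubation: 72 h compound incubation; Technique: ATP-based CellTiter-Glo luminescent read; Evaluation: percent of median DMSO-control luminescence; Controls: vehicle and MePR control wells.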

Test [5] is described as follows: growth inhibitors of H69AR lung tumor, primary screen, human, duplicate replicates (AID 580;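 active = viability at or under a set limit in both replicates, limit being median viability minus 3 SD, cut at about 48% in these data, passing the limit was not always enough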;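 note: 100% = mean luminescence of untreated wells and 0% = no signal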). As to conditions: H69AR lung tumor cells viability, ATP luminescence, 72 h; at 10 µM; stronger effect = lower value.
A short description of test [6]: reversal of MRP1-mediated doxorubicin resistance, pilot screen, H69AR cells, doxorubicin co-treatment (AID 601;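 active = viability loss from added drug above about 55%, and viability with drug at most 40%, in both replicates, limit read from the data, passing the limit was not always enough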). The settings on record: CellTiter-Glo, 72 h, at 10 µM; for differential viability (reversal): stronger effect = higher value.
Test [7] can be described thus: 384-well plate pilot, post-Golgi transport modulator project, inhibition of yeast transport mutant growth (AID 636; in the data active = inhibition above about 31%). As to conditions: absorbance 615 nm, about 18 h, stronger effect = higher value.
Test [8] is described as follows: growth suppression of yeast trafficking mutant, preliminary HTS, modulators of trafficking downstream of Golgi apparatus project, 1536-format plate, OD 615 nm (AID 637; in the data active = inhibition above about 30%). The settings on record: yeast transport mutant growth, absorbance 615 nm, 18 h; stronger effect = higher value.
The mark [9] stands for this setting: H69AR cells + 2 uM doxorubicin, measured here: viability with 2 uM doxorubicin, stronger effect = lower value.
The mark [10] stands for this setting: H69AR cells, compound alone cytotoxicity.

Calls of active or inactive are those of the source.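 Rule for the calls, unless noted: active = viability at or below 10% of carrier control in both of two separate runs; inconclusive = viability at or below 10% in only one of the two runs; inactive = the rest.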

Usually viability stands for a read-out of living cells in per cent, often relative to untreated cells. For orientation: inhibition means the relative decrease from the control value, in per cent. For `CC(C)C(c1nnnn1CC1CCCO1)N1CCN(Cc2ccc3c(c2)OCO3)CC1` (stereo not given), the viability in test [1] was 102%; in test [3] it was 102% (inactive); in test [4], 113% (inactive); in test [5] it was 95.3% (inactive); in test [6] (setting [9]), 90.3%; in test [6] (setting [10]) it was 95.3%. For the same molecule, the Her2 level in test [2] was 82.5% (inactive). Further, the differential viability (reversal) in test [6] (H69AR cells + 2 uM doxorubicin) was 4.93% (inactive). Further, the inhibition in test [7] was -6.44% (inactive); in test [8] it was -3.97% (inactive).

For `CCOC(=O)C(C)On1c(SC(C)C(=O)OCC)nc2ccccc2c1=O` (stereo not given), the viability in test [1] was 131%; in test [3], 131% (inactive); in test [4], 93.4% (inactive); in test [5] it was 82.1% (inactive); in test [6] (setting [9]), 102%; in test [6] (setting [10]), 82.1%. The Her2 level in test [2] is 102% (inactive). The differential viability (reversal) in test [6] (H69AR cells + 2 uM doxorubicin) is -19.7% (inactive). Besides, the figures for the inhibition in test [7] and in test [8] were -3.68% (inactive) and -6.61% (inactive), respectively.

On to `Cc1cc2ncc(C(=O)Nc3ccccc3)c(C)n2n1`, for which the viability in test [1] was 94%; in test [3] it was 94% (inactive); in test [4], 124% (inactive); in test [5] it was 99.5% (inactive); in test [6] (setting [9]) it was 86.8%; in test [6] (setting [10]) it was 99.5%. Further, the Her2 level in test [2] was 94% (inactive). In test [6] (H69AR cells + 2 uM doxorubicin), the differential viability (reversal) was 12.7% (inactive). The inhibition was -4.34% (inactive) in test [7] and -0.48% (inactive) in test [8].

For the molecule `COc1ccc(-c2nc(C#N)c(N3CCOCC3)o2)cc1OC`, the viability in test [1] was 111%; in test [3], 111% (inactive); in test [4], 89.8% (inactive); in test [5], 84.5% (inactive); in test [6] (setting [9]), 85%; in test [6] (setting [10]), 84.5%. Also, the Her2 level in test [2] was 92% (inactive). Moreover, the differential viability (reversal) in test [6] (H69AR cells + 2 uM doxorubicin) was -0.495% (inactive). Further, the inhibition in test [7] was -1.3% (inactive); in test [8], 9% (inactive).

Regarding `CCCc1cc(=O)n2[nH]c(-c3ccc(Br)cc3)cc2n1`, the viability in test [1] was 90.5%; in test [3], 90.5% (inactive); in test [4], 56.2% (inactive); in test [5], 73.1% (inactive); in test [6] (setting [9]) it was 88.7%; in test [6] (setting [10]) it was 73.1%. Also, the Her2 level in test [2] is 71.5% (inactive). Also, in test [6] (H69AR cells + 2 uM doxorubicin), the differential viability (reversal) was -15.6% (inactive). For the same molecule, the inhibition was -2.76% (inactive) in test [7] and -1.9% (inactive) in test [8].

`CSCSC1=C(C#N)C(c2ccc(Cl)cc2)C(C(C)=O)=C(C)N1` (stereo not given): the viability was 106% in test [1]; 106% (inactive) in test [3]; 64.3% (inactive) in test [4]; 75.2% (inactive) in test [5]; 80.6% in test [6] (setting [9]); 75.2% in test [6] (setting [10]). In test [2], the Her2 level was 94.5% (inactive). The differential viability (reversal) in test [6] (H69AR cells + 2 uM doxorubicin) is -5.35% (inactive). The values for the inhibition in test [7] and in test [8] were -5.32% (inactive) and 1.31% (inactive), respectively.

In the case of `O=c1c2cc(Cl)ccc2[nH]c(=S)n1Cc1ccco1`, the viability in test [1] was 84.5%; in test [3], 84.5% (inactive); in test [4] it was 93.6% (inactive); in test [5], 86.7% (inactive); in test [6] (setting [9]) it was 88%; in test [6] (setting [10]), 86.7%. Further, the Her2 level in test [2] is 81% (inactive). Moreover, in test [6] (H69AR cells + 2 uM doxorubicin), the differential viability (reversal) is -1.27% (inactive). In addition, the inhibition in test [7] is -8.13% (inactive); in test [8] it was 10.2% (inactive).

For `Cc1ccc(C(=O)Nc2nc3c(s2)CCCC3)o1`, the viability is 104% in test [1]; 104% (inactive) in test [3]; 60.9% (inactive) in test [4]; 73.3% (inactive) in test [5]; 79.1% in test [6] (setting [9]); 73.3% in test [6] (setting [10]). Further, the Her2 level in test [2] was 72% (inactive). In test [6] (H69AR cells + 2 uM doxorubicin), the differential viability (reversal) was -5.85% (inactive). Also, the inhibition in test [7] is -1.71% (inactive); in test [8], 16.6% (inactive).

On to `c1ccc(Cc2nnc3n2CCCCC3)cc1`, for which the viability in test [1] is 99%; in test [3], 99% (inactive); in test [4], 93.9% (inactive); in test [5], 99.2% (inactive); in test [6] (setting [9]), 97.7%; in test [6] (setting [10]) it was 99.2%. For the same molecule, the Her2 level in test [2] was 90% (inactive). The differential viability (reversal) in test [6] (H69AR cells + 2 uM doxorubicin) was 1.42% (inactive). In addition, the inhibition in test [7] was -7.2% (inactive); in test [8] it was 0.82% (inactive).

As for `Cc1ccc(OCC(=O)NCCN2CCCC2)cc1`, the viability was 97.5% in test [1]; 97.5% (inactive) in test [3]; 86% (inactive) in test [4]; 95.9% (inactive) in test [5]; 86.4% in test [6] (setting [9]); 95.9% in test [6] (setting [10]). For the same molecule, the Her2 level in test [2] was 84.5% (inactive). In test [6] (H69AR cells + 2 uM doxorubicin), the differential viability (reversal) is 9.56% (inactive). In addition, the figures for the inhibition in test [7] and in test [8] were -6.8% (inactive) and 2.3% (inactive), respectively.

`CCOc1ccc(Oc2nc(Nc3ccc(C)cc3)nc(N(C)C)n2)nn1`: the viability was 85.5% in test [1]; 85.5% (inactive) in test [3]; 89.3% (inactive) in test [4]; 95.3% (inactive) in test [5]; 84% in test [6] (setting [9]); 95.3% in test [6] (setting [10]). For the same molecule, the Her2 level in test [2] is 92% (inactive). Moreover, in test [6] (H69AR cells + 2 uM doxorubicin), the differential viability (reversal) is 11.3% (inactive). Besides, the inhibition in test [7] was -4.19% (inactive); in test [8] it was 1.97% (inactive).

Regarding `O=C(Cn1nnc(-c2ccncc2)n1)Nc1ccc2c(c1)CCC2`, the viability in test [1] is 112%; in test [3], 112% (inactive); in test [4] it was 107% (inactive); in test [5], 110% (inactive); in test [6] (setting [9]), 96.4%; in test [6] (setting [10]), 110%. In addition, in test [2], the Her2 level is 93.5% (inactive). Further, the differential viability (reversal) in test [6] (H69AR cells + 2 uM doxorubicin) was 13.3% (inactive). Moreover, the inhibition in test [7] was -6.45% (inactive); in test [8], 2.38% (inactive).

As to `O=c1[nH]c2ccccc2nc1NCCN1CCOCC1`, the viability in test [1] is 97.5%; in test [3], 97.5% (inactive); in test [4], 114% (inactive); in test [5], 97.1% (inactive); in test [6] (setting [9]), 89.1%; in test [6] (setting [10]), 97.1%. Moreover, in test [2], the Her2 level is 87.5% (inactive). The differential viability (reversal) in test [6] (H69AR cells + 2 uM doxorubicin) is 7.97% (inactive). The inhibition was -0.79% (inactive) in test [7] and 3.93% (inactive) in test [8].

With `CCOC(=O)c1ccc2nc(NC(NC(C)=O)(C(=O)OC)C(F)(F)F)sc2c1` (stereo not given), the viability is 98.5% in test [1]; 98.5% (inactive) in test [3]; 82.8% (inactive) in test [4]; 98.6% (inactive) in test [5]; 83.6% in test [6] (setting [9]); 98.6% in test [6] (setting [10]). The Her2 level in test [2] was 88.5% (inactive). Further, the differential viability (reversal) in test [6] (H69AR cells + 2 uM doxorubicin) was 15% (inactive). Also, the inhibition was -3.03% (inactive) in test [7] and -1.82% (inactive) in test [8].
